TCR-CD3 inh: human TCR-CD3 binding inhibition; TAMRA-labeled TCR probe fluorescence, biochemical; inhibition, % at 9.4 µM; AID 651800; actives 0.37% (n = 360,000); in the data active = inhibition above about 19%;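 also: recombinant mutant TCR 2C K166C tagged with TAMRA read by polarization; 0% = receptor in buffer alone and 100% = receptor with positive control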
ABHD4 inh: inhibits mouse alpha/beta hydrolase domain 4; Q8VD66; purified mABHD4, FP-Rh probe fluorescence polarization; inhibition, % at 8.92 µM; actives 0.54% (n = 370,000);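 active = inhibition exceeding the mean over every tested compound plus 3 SD, cut at about 30% in these data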;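 also: 0% = plate median of compound wells and 100% = S159A mutant with DMSO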
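Assay system: Wild-type mouse ABHD4 protein | Medium: HEPES pH 7.0 buffer, 150 mM NaCl, 0.01% Pluronic F-127 | Incubation: Enzyme–compound pre-incubation 45 min, then probe 60 min, both 25 °C | Technique: Fluorescence polarization with parallel and perpendicular emission, 525/598 nm | Evaluation: % inhibition of FP-Rh probe binding versus controls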
ARNT-TACC3 inh: disruptors of human ARNT/TACC3 interaction; Q9Y6A5; AlphaScreen His-ARNT PAS-B/GST-TACC3 binding, luminescence; TACC3 fragment carries E629A point mutation; inhibition, % at 9.99 µM; actives 0.66% (n = 390,000);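 active = mean inhibition of replicates at least 50% and at least half of replicates each reaching 50%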;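 also: 0% = complete ARNT plus TACC3 wells and 100% = ARNT alone without TACC3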
HTRA1 inhibitor: blocks human HTRA1 serine peptidase; actives 0.5% (n = 340,000); recombinant HTRA1, FP-rhodamine activity-based probe, fluorescence polarization; Q92743; AID 504803; inhibition, % at 5.96 µM; in the data active = inhibition above about 36%;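 also: 0% = enzyme with DMSO and 100% = wells lacking enzyme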
SIAE inh: blocks human sialic acid acetylesterase; SIAE FP-Rh probe binding, fluorescence polarization; inhibition, % at 9.66 µM; actives 0.69% (n = 370,000);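 active = inhibition above a cutoff: mean of compounds within the control limits plus 3 SD of those, cut at about 17% in these data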;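 also: 0% = plate median of compound wells and 100% = probe without SIAE protein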
Target sequence (Q9HAT2 whole entry, looked up): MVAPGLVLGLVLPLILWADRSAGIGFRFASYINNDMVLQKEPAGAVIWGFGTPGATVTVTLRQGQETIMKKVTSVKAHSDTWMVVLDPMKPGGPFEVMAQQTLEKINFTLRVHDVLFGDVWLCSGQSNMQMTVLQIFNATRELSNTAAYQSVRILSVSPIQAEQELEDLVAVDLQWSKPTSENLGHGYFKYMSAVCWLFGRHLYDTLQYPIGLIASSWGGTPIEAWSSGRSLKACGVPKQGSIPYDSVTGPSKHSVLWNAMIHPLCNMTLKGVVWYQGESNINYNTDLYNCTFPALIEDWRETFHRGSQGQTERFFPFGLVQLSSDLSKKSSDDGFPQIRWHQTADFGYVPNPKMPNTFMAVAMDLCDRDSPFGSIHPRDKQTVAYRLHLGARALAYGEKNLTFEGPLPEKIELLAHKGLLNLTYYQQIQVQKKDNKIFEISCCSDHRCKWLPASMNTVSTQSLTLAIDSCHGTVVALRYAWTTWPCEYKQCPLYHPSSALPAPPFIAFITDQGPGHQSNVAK
SIAE inh conf: human SIAE inhibition, confirmation; shares compounds with SIAE inh; SIAE FP-Rh activity-based probe, fluorescence polarization; inhibition, % at 9.66 µM; actives 13% (n = 2,300);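 active = mean inhibition of the replicates above the hit cutoff set in the primary screen, cut at about 17% in these data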;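 also: 0% = SIAE with DMSO and probe and 100% = probe without SIAE; inhibitors lower polarization as more probe stays unbound to SIAE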
The depositor's hits bear a star; x = not tested or not shown. In the library only some 1.8% were active in any assay of this set; here they are far more common.

SMILES	TCR-CD3 inh	ABHD4 inh	ARNT-TACC3 inh	HTRA1 inhibitor	SIAE inh	SIAE inh conf
CC(=O)N1[C@@H]2c3ccc(-c4ccccc4F)c(=O)n3C[C@H]1[C@H](CO)[C@H]2C(=O)N1CCOCC1	x	x	-4	x	x	x
N=C(N)CCCOc1ccccc1-c1ccccc1	3	5	x	-3	20*	-2
CC12CN3CCN(CC(C3)/C1=N/N=C/c1cccc([N+](=O)[O-])c1)C2	1	-1	-1	3	17*	0
C[C@@H]1CCCCO[C@H](CN(C)S(=O)(=O)c2ccc(F)cc2)[C@H](C)CN([C@H](C)CO)C(=O)c2cc(NC(=O)NC3CCCCC3)ccc2O1	x	x	12	x	x	x
C[C@@H]1CN([C@H](C)CO)C(=O)c2cccc(NC(=O)C3CC3)c2O[C@H]1CN(C)Cc1ccc(C(=O)Nc2ccccc2N)cc1	x	x	-5	x	x	x
CC(=O)N1CCN(C2c3cccc4cccc(c34)C2NS(=O)(=O)c2ccccc2)CC1 (configuration not stated)	-2	-4	-1	3	24*	-3
CCOC(=O)C1=NN(C(=O)c2ccccc2)C(O)(c2ccc(C)cc2)C1 (configuration not stated)	-3	18	x	32	3	x
COc1ccc2c(c1)CC=C1C2CCC2(C)C(=O)C(=NO)CC12 (configuration not stated)	6	-13	x	-8	19*	22*
CCOC(=O)c1c(/N=C/C2=C(O)CCCC2=O)sc(C)c1C	-2	-13	-26	-4	18*	2
CC(/C=C/c1ccc(N(C)C)cc1)=N\N=C1\NC(=O)CC(C(=O)Nc2ccccc2)S1 (configuration not stated)	1	-6	1	20	19*	7
COc1ccc(NC(=O)c2cc3ccccc3cc2OC)cc1	3	3	-11	-18	-9	x
COc1cccc(CCNC(=O)CC2C(=O)NCCN2CC(C)(C)C)c1 (configuration not stated)	9	3	6	-2	17*	-2
COc1ccccc1NC(=O)N(C)C[C@H]1Oc2cc(Br)ccc2S(=O)(=O)N([C@@H](C)CO)C[C@H]1C	x	x	5	x	x	x
CCOC(=O)Cc1nnc(NC(=O)c2ccccc2OCC)s1	4	-4	-8	-7	-2	x
COC(=O)COc1ccc(NC(=O)C(c2ccccc2)c2ccccc2)cc1	-4	1	-3	-6	1	x
COc1cccc(CNC(=O)CSc2ccc(-c3ccco3)nn2)c1	2	-2	-4	2	-2	x
COC(=O)C1=C(C)NC2=C(C(=O)c3ccccc32)C1c1cccc(OC)c1 (configuration not stated)	-2	21	4	3	4	x
CCOC(=O)/C(=N\Nc1ccc(Cl)cc1)c1csc(Nc2ccccc2)n1	2	2	-12	28	20*	-3
Cc1ccc(S(=O)(=O)N(C)C[C@@H]2OCCCC[C@@H](C)Oc3ccc(NC(=O)Nc4cccc5ccccc45)cc3C(=O)N([C@@H](C)CO)C[C@H]2C)cc1	x	x	-7	x	x	x
CCCCNc1c(-c2cccc(SC3CCCCC3)c2)nc2ccc(Cl)cn12	-2	2	-4	-13	-3	x
CN(C)c1ccc(C(=O)Nc2nnc(-c3ccc(Cl)cc3)o2)cc1	2	-2	17	15	18*	5
Cc1ccccc1NC(=O)Nc1ccc2c(c1)C(=O)N(C)[C@H]1CC[C@@H](CC(=O)O)O[C@H]1CO2	x	x	0	x	x	x
CCOC(=O)N/N=C/c1ccc(N(CC)CC)cc1O	-4	7	11	0	18*	-2
O=C(NC1CCCCC1)[C@H]1[C@H](CO)[C@H]2Cn3c(cccc3=O)[C@H]2N1C(=O)CC1CC1	x	x	0	x	x	x
CC1(C)CC(=O)C2=C(C1)NC1=C(C(=O)c3ccccc31)C2c1ccc(Cl)cc1 (configuration not stated)	-1	27	-1	8	30*	14
SMILES	TCR-CD3 inh	ABHD4 inh	ARNT-TACC3 inh	HTRA1 inhibitor	SIAE inh	SIAE inh conf
CCCN(CCC)CC(O)Cn1cc(/C=C/C(=O)c2ccccc2)c2ccccc21 (configuration not stated)	0	5	12	-8	18*	-6
CC(=O)Nc1ccc(NC(=O)c2cc(S(=O)(=O)N3CCCCC3)ccc2N2CCOCC2)cc1	4	-3	-3	2	-7	x
Cc1ccc(CNC(=O)CSc2ccc(-c3ccccn3)nn2)cc1	0	-1	38	3	1	x
CCNC(=O)C[C@H]1CC[C@@H]2[C@H](COc3ccc(NC(=O)Nc4cccc(F)c4)cc3C(=O)N2C)O1	x	x	-4	x	x	x
C/C(=N/Nc1ccnc2cc(Cl)ccc12)c1ccc(O)cc1	2	29	18	4	37*	15
CN(C)/C=N/C(=S)Nc1cc(Cl)cc(Cl)c1	7	0	-5	-10	17*	1
CS(=O)(=O)Nc1ccc2c(c1)[C@@H]1C[C@H](CC(=O)N3CCOCC3)O[C@H](CO)[C@@H]1O2	x	x	-9	x	x	x
COc1ccc(-c2csc(N3CCN(c4cc(C)nc5ccccc45)CC3)n2)cc1OC	-5	8	31	-1	20*	7
COc1cc(/C=N/NC(=O)C2COc3ccccc3O2)ccc1O (configuration not stated)	0	3	-10	3	20*	8
O=C(N/N=C/c1cc2c(cc1[N+](=O)[O-])OCO2)c1ccc2c(c1)OCO2	-9	10	-3	0	-4	x
OC1C2CN3CCN(C2)CC1(Cc1ccccc1)C3 (configuration not stated)	12	4	x	2	21*	-2
CCO/C=C1\C(=O)N(c2ccccc2)C(=O)c2ccccc21	x	x	2	-15	x	x
Cc1noc(C)c1NC(=O)N(C)C[C@H]1Oc2ncc(C#CCN(C)C)cc2C(=O)N([C@@H](C)CO)C[C@H]1C	x	x	-1	x	x	x
Cc1cc(C)cc(NC(=S)NCc2ccc3[nH]c4c(c3c2)CCCC4)c1	-9	3	-3	3	17*	2
C[C@H](CO)N1C[C@H](C)[C@@H](CN(C)S(=O)(=O)c2ccc(F)cc2)Oc2ccc(NC(=O)Nc3ccc4c(c3)OCO4)cc2C1=O	-1	6	2	6	22*	7
COc1ccc(CNC(=O)C[C@H]2CC[C@H]3[C@H](COc4ccc(NC(=O)C5CC5)cc4C(=O)N3C)O2)cc1	x	x	12	x	x	x
COc1ccc(NC(=O)N(C)C[C@H]2OCc3cnnn3CCCC(=O)N([C@H](C)CO)C[C@@H]2C)c(OC)c1	-3	-2	-9	x	21*	0

Assay outcomes: PubChem BioAssay, several laboratories
